Reference: ChEMBL document CHEMBL5724801, “EUbOPEN Chemogenomics Library - Multiplex” (2024)
“And” between values parts separate entries of the source, which are not always exact repeats. Equal values may be shown once.

Test system: Fibroblast
Experiment: Multiplex assay against human fibroblast
Assay type: toxicity, cell-based
Method in brief: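 Hoechst33342, BioTracker Green Microtubule Cytoskeleton Dye, MitoTracker Red and Annexin V Alexa Fluor 680 were added to live cells at seeding, and imaging on a CQ1 microscope at 37°C and 5% CO2 followed compound addition. Gating by CellPathfinder machine learning separated cells into Hoechst high-intensity objects or normal cells, then normal cells into healthy, pyknosed or fragmented nuclei, then pyknosed cells into mitotic or apoptotic. Per cents of healthy-nucleus cells are reported for the tubulin, mitochondrial-mass and membrane-permeability phenotypes.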

[1] = 12 h, 1 µM, compound concentration 1 uM
[2] = 12 h, 10 µM, compound concentration 10 uM
[3] = 24 h, 1 µM, compound concentration 1 uM
[4] = 24 h, 10 µM, compound concentration 10 uM
[5] = 48 h, 1 µM, compound concentration 1 uM
[6] = 48 h, 10 µM, compound concentration 10 uM

## Nc1nc(-c2ccco2)c2cnn(Cc3ccccc3F)c2n1
[1]
  Population Apoptotic (%): 50% and 45%
  Population Healthy Nuclei (%): 78% and 50%
  Population Hoechst High Intensity Objects (%): 0% and 6%
  Population Membrane Permeable-Phenotype (%): 1% and 2%
  Population Mitochondria Different-Phenotype (%): 2% and 5%
  Population Mitotic Cells (%): 50% and 54%
  Population Normal (%): 99% and 93%
  Population Pyknosed Nuclei (%): 11% and 17%
  Population Tubulin-Different-Phenotype (%): 26% and 42%
  Total Cell Count: 189 and 144
[2]
  Population Apoptotic (%): 54% and 47%
  Population Fragmented Nuclei (%): 16% and 39%
  Population Healthy Nuclei (%): 61% and 44%
  Population Hoechst High Intensity Objects (%): 8% and 10%
  Population Membrane Permeable-Phenotype (%): 0% and 5%
  Population Mitochondria Different-Phenotype (%): 7% and 13%
  Population Mitotic Cells (%): 45% and 52%
  Population Normal (%): 91% and 89%
  Population Pyknosed Nuclei (%): 21% and 16%
  Population Tubulin-Different-Phenotype (%): 38% and 51%
  Total Cell Count: 123 and 147
[3]
  Population Apoptotic (%): 50% and 56%
  Population Healthy Nuclei (%): 82% and 53%
  Population Hoechst High Intensity Objects (%): 0% and 6%
  Population Membrane Permeable-Phenotype (%): 0% and 4%
  Population Mitochondria Different-Phenotype (%): 2% and 5%
  Population Mitotic Cells (%): 50% and 43%
  Population Normal (%): 100% and 93%
  Population Pyknosed Nuclei (%): 7% and 17%
  Population Tubulin-Different-Phenotype (%): 24% and 37%
  Total Cell Count: 180 and 139
[4]
  Population Apoptotic (%): 70% and 43%
  Population Fragmented Nuclei (%): 19% and 43%
  Population Healthy Nuclei (%): 66% and 44%
  Population Hoechst High Intensity Objects (%): 6% and 8%
  Population Mitochondria Different-Phenotype (%): 8% and 5%
  Population Mitotic Cells (%): 29% and 56%
  Population Normal (%): 93% and 91%
  Population Pyknosed Nuclei (%): 14% and 11%
  Population Tubulin-Different-Phenotype (%): 39% and 46%
  Total Cell Count: 127 and 147
[5]
  Population Apoptotic (%): 45% and 57%
  Population Fragmented Nuclei (%): 16% and 41%
  Population Healthy Nuclei (%): 77% and 48%
  Population Hoechst High Intensity Objects (%): 3% and 6%
  Population Membrane Permeable-Phenotype (%): 2% and 4%
  Population Mitochondria Different-Phenotype (%): 1% and 9%
  Population Mitotic Cells (%): 54% and 42%
  Population Normal (%): 96% and 93%
  Population Pyknosed Nuclei (%): 6% and 10%
  Population Tubulin-Different-Phenotype (%): 26% and 37%
  Total Cell Count: 182 and 147
[6]
  Population Apoptotic (%): 80% and 50%
  Population Fragmented Nuclei (%): 25% and 50%
  Population Healthy Nuclei (%): 65% and 38%
  Population Hoechst High Intensity Objects (%): 9% and 5%
  Population Membrane Permeable-Phenotype (%): 0% and 16%
  Population Mitochondria Different-Phenotype (%): 10%
  Population Mitotic Cells (%): 20% and 50%
  Population Normal (%): 90% and 94%
  Population Pyknosed Nuclei (%): 9% and 10%
  Population Tubulin-Different-Phenotype (%): 27% and 51%
  Total Cell Count: 115 and 155

## CN(C)C(=O)Cn1cc(-c2ccc(-c3cncc4ccccc34)cc2)cn1
[1]
  Population Apoptotic (%): 47% and 32%
  Population Healthy Nuclei (%): 72% and 46%
  Population Hoechst High Intensity Objects (%): 0% and 5%
  Population Membrane Permeable-Phenotype (%): 0% and 5%
  Population Mitochondria Different-Phenotype (%): 5% and 2%
  Population Mitotic Cells (%): 52% and 67%
  Population Normal (%): 100% and 94%
  Population Pyknosed Nuclei (%): 16% and 20%
  Population Tubulin-Different-Phenotype (%): 31% and 54%
  Total Cell Count: 139 and 161
[2]
  Population Apoptotic (%): 33%
  Population Healthy Nuclei (%): 69% and 42%
  Population Hoechst High Intensity Objects (%): 4% and 9%
  Population Mitochondria Different-Phenotype (%): 12% and 5%
  Population Mitotic Cells (%): 66%
  Population Normal (%): 95% and 90%
  Population Pyknosed Nuclei (%): 16%
  Population Tubulin-Different-Phenotype (%): 52% and 81%
  Total Cell Count: 113 and 98
[3]
  Population Apoptotic (%): 47% and 48%
  Population Healthy Nuclei (%): 73% and 38%
  Population Hoechst High Intensity Objects (%): 5%
  Population Membrane Permeable-Phenotype (%): 0% and 7%
  Population Mitochondria Different-Phenotype (%): 3% and 5%
  Population Mitotic Cells (%): 52% and 51%
  Population Normal (%): 94%
  Population Pyknosed Nuclei (%): 14% and 20%
  Population Tubulin-Different-Phenotype (%): 37% and 61%
  Total Cell Count: 137 and 156
[4]
  Population Apoptotic (%): 50% and 41%
  Population Fragmented Nuclei (%): 20% and 41%
  Population Healthy Nuclei (%): 62% and 43%
  Population Hoechst High Intensity Objects (%): 8% and 5%
  Population Membrane Permeable-Phenotype (%): 0% and 11%
  Population Mitochondria Different-Phenotype (%): 12% and 8%
  Population Mitotic Cells (%): 50% and 58%
  Population Normal (%): 91% and 94%
  Population Pyknosed Nuclei (%): 17% and 15%
  Population Tubulin-Different-Phenotype (%): 59% and 85%
  Total Cell Count: 113 and 85
[5]
  Population Apoptotic (%): 76% and 44%
  Population Fragmented Nuclei (%): 21% and 36%
  Population Healthy Nuclei (%): 65% and 40%
  Population Hoechst High Intensity Objects (%): 6% and 7%
  Population Membrane Permeable-Phenotype (%): 3% and 5%
  Population Mitochondria Different-Phenotype (%): 8% and 7%
  Population Mitotic Cells (%): 23% and 55%
  Population Normal (%): 93% and 92%
  Population Pyknosed Nuclei (%): 12% and 22%
  Population Tubulin-Different-Phenotype (%): 57% and 77%
  Total Cell Count: 144 and 141
[6]
  Population Fragmented Nuclei (%): 24% and 47%
  Population Healthy Nuclei (%): 54% and 44%
  Population Hoechst High Intensity Objects (%): 9% and 0%
  Population Membrane Permeable-Phenotype (%): 0% and 8%
  Population Mitochondria Different-Phenotype (%): 20% and 13%
  Population Normal (%): 90% and 99%
  Population Pyknosed Nuclei (%): 20% and 7%
  Population Tubulin-Different-Phenotype (%): 55% and 73%
  Total Cell Count: 117 and 102
